Assay results reported in paper PMC2647014 (Journal of the American Chemical Society, 2008).
One block for each molecule: values may come before it.

What was measured:
[1] = Stability to hydrolysis of the imide ring in PBS buffer; format: physicochemical
Outline: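 Fluorophore-bearing model peptides are incubated in PBS at pH 6, 7 and 8 and 28 °C, with fluorescence monitored in a 96-well plate over 24 hrs. For the 4-DMAP peptide, percent conversion is the percent loss of fluorescence from time zero.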

[2] = cited from earlier work
[3] = Stability toward 4-methylpiperidine / piperidine; format: physicochemical; settings: during preparation of fluorescent peptides by SPPS
Outline: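 Resin-bound model peptides are treated with 4-methylpiperidine under conditions simulating a standard Fmoc-deprotection cycle. Treated and untreated samples are cleaved from the resin under acidic conditions. Crude mixtures are analysed by HPLC and ESI mass spectrometry for hydrolysis byproducts.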

[4] = Photophysical properties of the fluorescent KR peptides; format: physicochemical; settings: visible spectrum

Compound: CN(C)c1ccc2cc3c(cc2c1)C(=O)NC3=O [6-DMN, 6-N,N-dimethylamino-2,3-naphthalimide, reference compound]
emission maximum of fluorescent species from hydrolysis ([1]; hydrolysis product, high pH): 470-480 nm

Compound: CN(C)c1ccc2cc(C(=O)CBr)ccc2c1 [BADAN, 6-bromoacetyl-2-dimethylaminonaphthalene]
fluorescence quantum yield in water (Φwater) [2]: 0.18

Compound: CN(C)c1ccc2c3c(cccc13)C(=O)N(C[C@H](NC(=O)OCC1c3ccccc3-c3ccccc31)C(=O)O)C2=O [compound 4, N-α-Fmoc-(4-N,N-Dimethylamino-1,8-naphthalimido)-alanine]
susceptibility to piperidine (in words) [3]: shows no susceptibility to piperidine

Further lines, with some results ahead:

fluorescence emission after 24 hrs (in words) ([1]; PBS buffer, 28 °C, 24 hrs, Figure 2b, harshest conditions anticipated): no significant change in fluorescence
Compound: CN(C)c1ccc2c3c(cccc13)C(=O)NC2=O [4-DMN, 4-N,N-dimethylamino-1,8-naphthalimide]

hydrolysis product fluorescence (in words) ([1]; hydrolysis of the imide ring, high pH): non-fluorescent byproduct
Compound: CN(C)c1ccc2c(c1)C(=O)NC2=O [4-DMAP, 4-N,N-dimethylaminophthalimide, reference compound]

wavelength of excitation of the fluorophore / amino acid [4]: 400-450 nm
Compound: CN(C)c1ccc2c3c(cccc13)C(=O)N(C[C@H](N)C(=O)O)C2=O [4-DMNA, 4-N,N-dimethylamino-1,8-naphthalimidoalanine]
relative stability of fluorescent side-chain (in words) ([1]; compared with 4-DAPA and 6-DMNA): significantly more stable than those of 4-DAPA and 6-DMNA
